# How the values were obtained:
# Type in all cases: functional
# Escherichia coli [1] = test: Antimicrobial activity against Escherichia coli isolate 2 after 24 hrs by broth microdilution method; details: isolate 2, 24 h
# Procedure, shortened: (§1)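 Broth microdilution following NCCLS M7-A4; ATCC strains and clinical isolates from a provincial hospital.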
# Staphylococcus aureus [2] = test: Antimicrobial activity against methicillin-resistant Staphylococcus aureus after 24 hrs by broth microdilution method
# Procedure, shortened: (§2)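 Broth microdilution following NCCLS M7-A4, using ATCC strains and clinical isolates from a provincial hospital.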
# Staphylococcus aureus [3] = test: Antimicrobial activity against methicillin-susceptible Staphylococcus aureus after 24 hrs by broth microdilution method; procedure, shortened: as §1
# Escherichia coli [4] = test: Antimicrobial activity against Escherichia coli isolate 1 after 24 hrs by broth microdilution method; details: isolate 1, 24 h; procedure, shortened: as §1
# Staphylococcus aureus [5] = test: Antimicrobial activity against Staphylococcus aureus after 24 hrs by broth microdilution method; procedure, shortened: as §1
# [6] = system: Staphylococcus epidermidis; test: Antimicrobial activity against Staphylococcus epidermidis after 24 hrs by broth microdilution method; procedure, shortened: as §1
# [7] = system: Staphylococcus epidermidis; test: Antimicrobial activity against methicillin-resistant Staphylococcus epidermidis after 24 hrs by broth microdilution method; procedure, shortened: as §2
# [8] = system: Staphylococcus epidermidis; test: Antimicrobial activity against methicillin-susceptible Staphylococcus epidermidis after 24 hrs by broth microdilution method; procedure, shortened: as §1
# Enterococcus faecalis = test: Antimicrobial activity against Enterococcus faecalis after 24 hrs by broth microdilution method; procedure, shortened: as §1
# Streptococcus pneumoniae = test: Antimicrobial activity against penicillin-resistant Streptococcus pneumoniae after 24 hrs by broth microdilution method; procedure, shortened: as §2
# Moraxella catarrhalis = test: Antimicrobial activity against Moraxella catarrhalis after 24 hrs by broth microdilution method; procedure, shortened: as §1
structure (smiles),measurement,setting,value
CCCC[C@H](CN(O)C=O)C(=O)N1CC=C[C@H]1C(=O)Nc1ccccn1,MIC,Escherichia coli [1],32 µg/mL
same,MIC,Staphylococcus aureus [2],0.125 µg/mL
same,MIC,Staphylococcus aureus [3],1 µg/mL
same,MIC,Escherichia coli [4],> 64 µg/mL
same,MIC,Staphylococcus aureus [5],0.125 µg/mL
same,MIC,[6],0.5 µg/mL
CCCC[C@H](CN(O)C=O)C(=O)N1CC=C[C@H]1C(=O)N1CCOCC1,MIC,Escherichia coli [1],> 64 µg/mL
same,MIC,Staphylococcus aureus [2],32 µg/mL
same,MIC,Staphylococcus aureus [3],> 64 µg/mL
same,MIC,Escherichia coli [4],> 64 µg/mL
same,MIC,Staphylococcus aureus [5],> 64 µg/mL
same,MIC,[6],> 64 µg/mL
CCCC[C@H](CN(O)C=O)C(=O)N1CC=C[C@H]1C(=O)NC1CC1,MIC,Escherichia coli [1],32 µg/mL
same,MIC,Staphylococcus aureus [2],2 µg/mL
same,MIC,Staphylococcus aureus [3],32 µg/mL
same,MIC,Escherichia coli [4],64 µg/mL
same,MIC,Staphylococcus aureus [5],64 µg/mL
same,MIC,[6],4 µg/mL
CCCC[C@H](CN(O)C=O)C(=O)N1CC=C[C@H]1C(=O)Nc1ccc(Cl)cc1,MIC,Escherichia coli [1],> 64 µg/mL
same,MIC,Staphylococcus aureus [2],1 µg/mL
same,MIC,Staphylococcus aureus [3],2 µg/mL
same,MIC,Escherichia coli [4],> 64 µg/mL
same,MIC,Staphylococcus aureus [5],8 µg/mL
same,MIC,[6],4 µg/mL
CCCC[C@H](CN(O)C=O)C(=O)N1CC=C[C@H]1C(=O)Nc1ccccc1Br,MIC,Escherichia coli [1],> 64 µg/mL
same,MIC,Staphylococcus aureus [2],1 µg/mL
same,MIC,Staphylococcus aureus [3],4 µg/mL
same,MIC,Escherichia coli [4],> 64 µg/mL
same,MIC,Staphylococcus aureus [5],32 µg/mL
same,MIC,[6],8 µg/mL
CCCC[C@H](CN(O)C=O)C(=O)N1CC=C[C@H]1C(=O)Nc1cccc(Br)c1,MIC,Escherichia coli [1],16 µg/mL
same,MIC,Staphylococcus aureus [2],0.125 µg/mL
same,MIC,Staphylococcus aureus [3],1 µg/mL
same,MIC,Escherichia coli [4],64 µg/mL
same,MIC,Staphylococcus aureus [5],8 µg/mL
same,MIC,[6],1 µg/mL
CCCC[C@H](CN(O)C=O)C(=O)N1CC=C[C@H]1C(=O)Nc1ccc(Br)cc1,MIC,Escherichia coli [1],> 64 µg/mL
same,MIC,Staphylococcus aureus [2],0.5 µg/mL
same,MIC,Staphylococcus aureus [3],1 µg/mL
same,MIC,Escherichia coli [4],> 64 µg/mL
same,MIC,Staphylococcus aureus [5],4 µg/mL
same,MIC,[6],2 µg/mL
CCCC[C@H](CN(O)C=O)C(=O)N1CC=C[C@H]1C(=O)Nc1ccccc1Cl,MIC,Escherichia coli [1],64 µg/mL
same,MIC,Staphylococcus aureus [2],0.25 µg/mL
same,MIC,Staphylococcus aureus [3],2 µg/mL
same,MIC,Escherichia coli [4],> 64 µg/mL
same,MIC,Staphylococcus aureus [5],0.5 µg/mL
same,MIC,[6],1 µg/mL
CCCC[C@H](CN(O)C=O)C(=O)N1CC=C[C@H]1C(=O)Nc1ccc(F)cc1,MIC,Escherichia coli [1],64 µg/mL
same,MIC,Staphylococcus aureus [2],1 µg/mL
same,MIC,Staphylococcus aureus [3],2 µg/mL
same,MIC,Escherichia coli [4],> 64 µg/mL
same,MIC,Staphylococcus aureus [5],2 µg/mL
same,MIC,[6],4 µg/mL
CCCC[C@H](CN(O)C=O)C(=O)N1CC=C[C@H]1C(=O)Nc1ccc([N+](=O)[O-])cc1,MIC,Escherichia coli [1],32 µg/mL
same,MIC,Staphylococcus aureus [2],0.5 µg/mL
same,MIC,Staphylococcus aureus [3],2 µg/mL
same,MIC,Escherichia coli [4],> 64 µg/mL
same,MIC,Staphylococcus aureus [5],0.5 µg/mL
same,MIC,[6],0.5 µg/mL
CCCC[C@H](CN(O)C=O)C(=O)N1CC=C[C@H]1C(=O)Nc1ccc(OC)cc1,MIC,Escherichia coli [1],> 64 µg/mL
same,MIC,Staphylococcus aureus [2],1 µg/mL
same,MIC,Staphylococcus aureus [3],2 µg/mL
same,MIC,Escherichia coli [4],> 64 µg/mL
same,MIC,Staphylococcus aureus [5],0.5 µg/mL
same,MIC,[6],2 µg/mL
CCCC[C@H](CN(O)C=O)C(=O)N1CC=C[C@H]1C(=O)Nc1nnc(C(F)(F)F)s1,MIC,Escherichia coli [1],> 64 µg/mL
same,MIC,Staphylococcus aureus [2],8 µg/mL
same,MIC,Staphylococcus aureus [3],16 µg/mL
same,MIC,Escherichia coli [4],> 64 µg/mL
same,MIC,Staphylococcus aureus [5],32 µg/mL
same,MIC,[6],16 µg/mL
CCCC[C@H](CN(O)C=O)C(=O)N1CC=C[C@H]1C(=O)N[C@@H](C)c1ccccc1,MIC,Escherichia coli [1],> 64 µg/mL
same,MIC,Staphylococcus aureus [2],8 µg/mL
same,MIC,Staphylococcus aureus [3],16 µg/mL
same,MIC,Escherichia coli [4],> 64 µg/mL
same,MIC,Staphylococcus aureus [5],4 µg/mL
same,MIC,[6],8 µg/mL
CCCC[C@H](CN(O)C=O)C(=O)N1CC=C[C@H]1C(=O)N[C@H](C)c1ccccc1,MIC,Escherichia coli [1],> 64 µg/mL
same,MIC,Staphylococcus aureus [2],2 µg/mL
same,MIC,Staphylococcus aureus [3],16 µg/mL
same,MIC,Escherichia coli [4],> 64 µg/mL
same,MIC,Staphylococcus aureus [5],4 µg/mL
same,MIC,[6],4 µg/mL
CCCC[C@H](CN(O)C=O)C(=O)N1CC=C[C@H]1C(=O)Nc1ccccc1,MIC,Escherichia coli [1],64 µg/mL
same,MIC,Staphylococcus aureus [2],1 µg/mL
same,MIC,Staphylococcus aureus [3],8 µg/mL
same,MIC,Escherichia coli [4],> 64 µg/mL
same,MIC,Staphylococcus aureus [5],4 µg/mL
same,MIC,[6],2 µg/mL
C=C1C[C@@H](C(=O)N2CCOCC2)N(C(=O)[C@H](CCCC)CN(O)C=O)C1,MIC,Escherichia coli [1],> 64 µg/mL
same,MIC,Staphylococcus aureus [2],4 µg/mL
same,MIC,Staphylococcus aureus [3],64 µg/mL
same,MIC,Escherichia coli [4],> 64 µg/mL
same,MIC,Staphylococcus aureus [5],4 µg/mL
same,MIC,[6],8 µg/mL
C=C1C[C@@H](C(=O)Nc2ccccc2)N(C(=O)[C@H](CCCC)CN(O)C=O)C1,MIC,Escherichia coli [1],> 64 µg/mL
same,MIC,Staphylococcus aureus [2],0.5 µg/mL
same,MIC,Staphylococcus aureus [3],4 µg/mL
same,MIC,Escherichia coli [4],64 µg/mL
same,MIC,Staphylococcus aureus [5],1 µg/mL
same,MIC,[6],1 µg/mL
C=C1C[C@@H](C(=O)Nc2ccc(F)cc2)N(C(=O)[C@H](CCCC)CN(O)C=O)C1,MIC,Escherichia coli [1],64 µg/mL
same,MIC,Staphylococcus aureus [2],0.25 µg/mL
same,MIC,Staphylococcus aureus [3],2 µg/mL
same,MIC,Escherichia coli [4],64 µg/mL
same,MIC,Staphylococcus aureus [5],0.5 µg/mL
same,MIC,[6],0.5 µg/mL
C=C1C[C@@H](C(=O)Nc2ccc(F)c[n+]2[O-])N(C(=O)[C@H](CCCC)CN(O)C=O)C1,MIC,Escherichia coli [1],> 64 µg/mL
same,MIC,Staphylococcus aureus [2],0.5 µg/mL
same,MIC,Staphylococcus aureus [3],4 µg/mL
same,MIC,Escherichia coli [4],> 64 µg/mL
same,MIC,Staphylococcus aureus [5],1 µg/mL
same,MIC,[6],1 µg/mL
O=CN(O)C[C@@H](CC1CCCC1)C(=O)N1CC=C[C@H]1C(=O)N1CCOCC1,MIC,Escherichia coli [1],> 64 µg/mL
same,MIC,Staphylococcus aureus [2],32 µg/mL
same,MIC,Staphylococcus aureus [3],64 µg/mL
same,MIC,Escherichia coli [4],> 64 µg/mL
same,MIC,Staphylococcus aureus [5],64 µg/mL
same,MIC,[6],64 µg/mL
C[C@H](NC(=O)[C@@H]1C=CCN1C(=O)[C@H](CC1CCCC1)CN(O)C=O)c1ccccc1,MIC,Escherichia coli [1],> 64 µg/mL
same,MIC,Staphylococcus aureus [2],4 µg/mL
same,MIC,Staphylococcus aureus [3],16 µg/mL
same,MIC,Escherichia coli [4],> 64 µg/mL
same,MIC,Staphylococcus aureus [5],4 µg/mL
same,MIC,[6],8 µg/mL
O=CN(O)C[C@@H](CC1CCCC1)C(=O)N1CC=C[C@H]1C(=O)Nc1ccc(F)cn1,MIC,Escherichia coli [1],16 µg/mL
same,MIC,Staphylococcus aureus [2],0.125 µg/mL
same,MIC,Staphylococcus aureus [3],0.5 µg/mL
same,MIC,Escherichia coli [4],32 µg/mL
same,MIC,Staphylococcus aureus [5],0.25 µg/mL
same,MIC,[6],0.125 µg/mL
CCCC[C@H](CN(O)C=O)C(=O)N1C[C@@H](F)C[C@H]1C(=O)Nc1ncc(C)s1,MIC,[7],8 µg/mL
same,MIC,[8],4 µg/mL
same,MIC,Staphylococcus aureus [2],8 µg/mL
same,MIC,Staphylococcus aureus [3],8 µg/mL
same,MIC,Staphylococcus aureus [5],8 µg/mL
same,MIC,Enterococcus faecalis,> 16 µg/mL
same,MIC,Streptococcus pneumoniae,0.06 µg/mL
same,MIC,Moraxella catarrhalis,0.25 µg/mL
CCCC[C@H](CN(O)C=O)C(=O)N1C[C@@H](F)C[C@H]1C(=O)Nc1ccc(F)c[n+]1[O-],MIC,[7],16 µg/mL
same,MIC,[8],4 µg/mL
same,MIC,Staphylococcus aureus [2],4 µg/mL
same,MIC,Staphylococcus aureus [3],4 µg/mL
same,MIC,Staphylococcus aureus [5],4 µg/mL
same,MIC,Enterococcus faecalis,> 16 µg/mL
same,MIC,Streptococcus pneumoniae,0.06 µg/mL
same,MIC,Moraxella catarrhalis,0.25 µg/mL
CCCC[C@H](CN(O)C=O)C(=O)N1[C@H](C(=O)Nc2ncc(C)s2)C[C@H]2CCCC[C@@H]21,MIC,[7],16 µg/mL
same,MIC,[8],0.5 µg/mL
same,MIC,Staphylococcus aureus [2],8 µg/mL
same,MIC,Staphylococcus aureus [3],8 µg/mL
same,MIC,Staphylococcus aureus [5],8 µg/mL
same,MIC,Enterococcus faecalis,> 16 µg/mL
same,MIC,Streptococcus pneumoniae,0.03 µg/mL
same,MIC,Moraxella catarrhalis,0.03 µg/mL
CCCC[C@H](CN(O)C=O)C(=O)N1[C@H](C(=O)Nc2ccc(C)cn2)C[C@H]2CCCC[C@@H]21,MIC,[7],16 µg/mL
same,MIC,[8],0.5 µg/mL
same,MIC,Staphylococcus aureus [2],4 µg/mL
same,MIC,Staphylococcus aureus [3],8 µg/mL
same,MIC,Staphylococcus aureus [5],8 µg/mL
same,MIC,Enterococcus faecalis,> 16 µg/mL
same,MIC,Streptococcus pneumoniae,0.03 µg/mL
same,MIC,Moraxella catarrhalis,0.03 µg/mL
O=C(O)c1cn(C2CC2)c2cc(N3CCNCC3)c(F)cc2c1=O [CIPROFLOXACIN],MIC,Escherichia coli [1],< 0.0312 µg/mL
same,MIC,Staphylococcus aureus [2],1 µg/mL
same,MIC,Staphylococcus aureus [3],0.5 µg/mL
same,MIC,Escherichia coli [4],< 0.0312 µg/mL
same,MIC,Staphylococcus aureus [5],0.5 µg/mL
same,MIC,[6],0.25 µg/mL
CC1(C)S[C@@H]2[C@H](NC(=O)Cc3ccccc3)C(=O)N2[C@H]1C(=O)O [PENICILLIN G],MIC,Escherichia coli [1],> 64 µg/mL
same,MIC,Staphylococcus aureus [2],64 µg/mL
same,MIC,Staphylococcus aureus [3],1 µg/mL
same,MIC,Escherichia coli [4],> 64 µg/mL
same,MIC,Staphylococcus aureus [5],0.0625 µg/mL
same,MIC,[6],2 µg/mL
CN[C@H](CC(C)C)C(=O)N[C@H]1C(=O)N[C@@H](CC(N)=O)C(=O)N[C@H]2C(=O)N[C@H]3C(=O)N[C@H](C(=O)N[C@H](C(=O)O)c4cc(O)cc(O)c4-c4cc3ccc4O)[C@H](O)c3ccc(c(Cl)c3)Oc3cc2cc(c3O[C@@H]2O[C@H](CO)[C@@H](O)[C@H](O)[C@H]2O[C@H]2C[C@](C)(N)[C@H](O)[C@H](C)O2)Oc2ccc(cc2Cl)[C@H]1O [VANCOMYCIN],MIC,Escherichia coli [1],> 64 µg/mL
same,MIC,Escherichia coli [4],> 64 µg/mL

# From ChEMBL document CHEMBL3352487, “Synthesis, antibacterial activity, and biological evaluation of formyl hydroxyamino derivatives as novel potent peptide deformylase inhibitors against drug-resistant bacteria” (Eur J Med Chem, 2014)
